Reference: ChEMBL document CHEMBL1145208, “3-Substituted imidazo[1,2-d][1,2,4]-thiadiazoles: a novel class of factor XIIIa inhibitors” (J Med Chem, 2005)
Converted amounts (≈) assume the structure as drawn.

Columns and labels:
Cell line = assay: Concentration causing reduction in fibrin gamma-chain cross-linking in platelet-depleted human plasma; assay type: functional
[1] = molecular target: T1, Coagulation factor XIII A chain (Homo sapiens, UniProt P00488); assay: In vitro inhibitory concentration of compound against factor XIIIa
T1 sequence (P00488 whole entry): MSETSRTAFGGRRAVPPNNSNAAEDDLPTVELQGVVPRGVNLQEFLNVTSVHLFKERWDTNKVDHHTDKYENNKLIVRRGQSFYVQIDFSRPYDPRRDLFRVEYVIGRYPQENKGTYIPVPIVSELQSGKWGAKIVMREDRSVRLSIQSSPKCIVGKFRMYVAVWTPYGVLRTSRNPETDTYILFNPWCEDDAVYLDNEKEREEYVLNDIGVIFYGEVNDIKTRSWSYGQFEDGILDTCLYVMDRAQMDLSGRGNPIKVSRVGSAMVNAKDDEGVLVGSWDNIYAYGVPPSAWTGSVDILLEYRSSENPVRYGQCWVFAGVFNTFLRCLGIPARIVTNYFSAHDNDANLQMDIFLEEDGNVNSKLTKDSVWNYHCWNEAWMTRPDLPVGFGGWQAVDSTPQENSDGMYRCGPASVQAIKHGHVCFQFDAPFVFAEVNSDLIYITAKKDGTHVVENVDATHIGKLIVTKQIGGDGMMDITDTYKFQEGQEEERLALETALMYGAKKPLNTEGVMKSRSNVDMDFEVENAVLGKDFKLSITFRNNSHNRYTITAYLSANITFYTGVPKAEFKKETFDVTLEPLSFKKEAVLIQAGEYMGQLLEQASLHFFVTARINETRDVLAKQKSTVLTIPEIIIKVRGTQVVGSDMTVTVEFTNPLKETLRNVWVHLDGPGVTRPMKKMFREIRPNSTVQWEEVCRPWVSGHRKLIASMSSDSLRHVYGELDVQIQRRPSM

[2] = Solubility at pH 7.4 was determined; assay type: physicochemical; settings: buffer
Method in brief: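 Aqueous solubility of the inhibitors measured at pH 7.4, reported in mg/mL.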

| SMILES | IC50 [1] | also measured |
| --- | --- | --- |
| O=[N+]([O-])c1ccccc1S(=O)(=O)NCCCCCCNc1nsc2nccn12 |  | Concentration (Cell line): 160 µM |
| O=[N+]([O-])c1ccc(S(=O)(=O)NCCCCCCNc2n[s+]c3[n-]ccn23)cc1 | 0.91 µM |  |
| O=C(O)CN(CCCCCCNS(=O)(=O)c1ccccc1[N+](=O)[O-])c1nsc2nccn12 |  | solubility [2]: 380 µg/mL (≈ 787 µM) |
| O=[N+]([O-])c1ccccc1S(=O)(=O)NCCCCCCNc1ncccc1[N+](=O)[O-] | 170 µM |  |
